These results are taken from ChEMBL document CHEMBL4699573, “Design, Synthesis, and Pharmacological Evaluation of Analogues Derived from the PLEV Tetrapeptide as Protein-Protein Interaction Modulators of Voltage-Gated Sodium Channel 1.6” (J Med Chem, 2020).

Series [1] has as its system HEK293. In words: Modulation of recombinant human FGF141b (1 to 252 residues)-recombinant human Nav1.6 C-terminal tail (1763 to 1976 residues) protein-protein interaction expressed in HEK293 cells measured at 2 mins interval for 20 mins by split-luciferase complementation assay relative to control. Format: cell-based. As to conditions: filed as modulator, time min 2-20. In short, it runs like this: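 Double-stable HEK293 line expressing CLuc-FGF14 and CD4-Nav1.6-C-tail-NLuc, kept on G418 and puromycin. Cells seeded for 24 h, then given compound for 1 h in serum-free, phenol red-free DMEM/F12 with a final 0.5% DMSO: 50 μM for screening, 0.25–100 μM over eight concentrations for dose-response; n = 4. D-luciferin added and read every 2 min for 20 min at 37 °C. Peak luminescence expressed as percent of per-plate DMSO mean (n = 32). IC50 from four-parameter nonlinear fit. At least 3 experiments.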

For series [2], the target named is T1, Fibroblast growth factor 14 (Homo sapiens) (UniProt Q92915).
T1 sequence (whole entry): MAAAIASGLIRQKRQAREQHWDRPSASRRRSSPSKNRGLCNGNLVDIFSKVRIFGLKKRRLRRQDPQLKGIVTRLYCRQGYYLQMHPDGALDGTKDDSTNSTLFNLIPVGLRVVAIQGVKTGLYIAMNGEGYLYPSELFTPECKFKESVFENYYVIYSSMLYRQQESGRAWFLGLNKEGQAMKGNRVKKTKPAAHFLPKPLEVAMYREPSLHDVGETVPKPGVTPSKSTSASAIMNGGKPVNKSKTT
In words: Binding affinity to human recombinant FGF14 expressed in Escherichia coli BL21 assessed as assessed as induction of protein denaturation by measuring change in melting temperature at 50 uM by fluorescent dye based thermal shift assay. As to conditions: filed as modulator.

The target in series [3] is T2, Fibroblast growth factor 14 (Homo sapiens, UniProt Q92915).
T2 sequence (Q92915 whole entry): T1 sequence (whole entry)
In words: Binding affinity to human recombinant FGF14 expressed in Escherichia coli BL21 assessed as dissociation constant by SPR analysis. In short, it runs like this:
(§1)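 Biacore T100 runs with FGF14 (17,896 RU) or Nav1.6 C-tail (6,800 RU) amine-coupled on CM5 at pH 5.5. Compounds at 0.195–200 μM in PBS, 0.005% Tween-20, 2% DMSO; 50 μL/min at 25 °C. 120 s association, 150 s dissociation, DMSO calibration, blank subtraction. Rates from a Langmuir 1:1 fit; KD averages the kinetic and steady-state values. At least duplicate experiments.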

For series [4], the target named is T3, Sodium channel protein type 8 subunit alpha (Homo sapiens, UniProt Q9UQD0). Nature of the series: Binding affinity to human recombinant Nav1.6 C-terminal domain expressed in Escherichia coli BL21 assessed as dissociation constant by SPR analysis. In short, it runs like this: as §1
Target sequence in this assay (Q9UQD0 whole entry, the tested form may be a part): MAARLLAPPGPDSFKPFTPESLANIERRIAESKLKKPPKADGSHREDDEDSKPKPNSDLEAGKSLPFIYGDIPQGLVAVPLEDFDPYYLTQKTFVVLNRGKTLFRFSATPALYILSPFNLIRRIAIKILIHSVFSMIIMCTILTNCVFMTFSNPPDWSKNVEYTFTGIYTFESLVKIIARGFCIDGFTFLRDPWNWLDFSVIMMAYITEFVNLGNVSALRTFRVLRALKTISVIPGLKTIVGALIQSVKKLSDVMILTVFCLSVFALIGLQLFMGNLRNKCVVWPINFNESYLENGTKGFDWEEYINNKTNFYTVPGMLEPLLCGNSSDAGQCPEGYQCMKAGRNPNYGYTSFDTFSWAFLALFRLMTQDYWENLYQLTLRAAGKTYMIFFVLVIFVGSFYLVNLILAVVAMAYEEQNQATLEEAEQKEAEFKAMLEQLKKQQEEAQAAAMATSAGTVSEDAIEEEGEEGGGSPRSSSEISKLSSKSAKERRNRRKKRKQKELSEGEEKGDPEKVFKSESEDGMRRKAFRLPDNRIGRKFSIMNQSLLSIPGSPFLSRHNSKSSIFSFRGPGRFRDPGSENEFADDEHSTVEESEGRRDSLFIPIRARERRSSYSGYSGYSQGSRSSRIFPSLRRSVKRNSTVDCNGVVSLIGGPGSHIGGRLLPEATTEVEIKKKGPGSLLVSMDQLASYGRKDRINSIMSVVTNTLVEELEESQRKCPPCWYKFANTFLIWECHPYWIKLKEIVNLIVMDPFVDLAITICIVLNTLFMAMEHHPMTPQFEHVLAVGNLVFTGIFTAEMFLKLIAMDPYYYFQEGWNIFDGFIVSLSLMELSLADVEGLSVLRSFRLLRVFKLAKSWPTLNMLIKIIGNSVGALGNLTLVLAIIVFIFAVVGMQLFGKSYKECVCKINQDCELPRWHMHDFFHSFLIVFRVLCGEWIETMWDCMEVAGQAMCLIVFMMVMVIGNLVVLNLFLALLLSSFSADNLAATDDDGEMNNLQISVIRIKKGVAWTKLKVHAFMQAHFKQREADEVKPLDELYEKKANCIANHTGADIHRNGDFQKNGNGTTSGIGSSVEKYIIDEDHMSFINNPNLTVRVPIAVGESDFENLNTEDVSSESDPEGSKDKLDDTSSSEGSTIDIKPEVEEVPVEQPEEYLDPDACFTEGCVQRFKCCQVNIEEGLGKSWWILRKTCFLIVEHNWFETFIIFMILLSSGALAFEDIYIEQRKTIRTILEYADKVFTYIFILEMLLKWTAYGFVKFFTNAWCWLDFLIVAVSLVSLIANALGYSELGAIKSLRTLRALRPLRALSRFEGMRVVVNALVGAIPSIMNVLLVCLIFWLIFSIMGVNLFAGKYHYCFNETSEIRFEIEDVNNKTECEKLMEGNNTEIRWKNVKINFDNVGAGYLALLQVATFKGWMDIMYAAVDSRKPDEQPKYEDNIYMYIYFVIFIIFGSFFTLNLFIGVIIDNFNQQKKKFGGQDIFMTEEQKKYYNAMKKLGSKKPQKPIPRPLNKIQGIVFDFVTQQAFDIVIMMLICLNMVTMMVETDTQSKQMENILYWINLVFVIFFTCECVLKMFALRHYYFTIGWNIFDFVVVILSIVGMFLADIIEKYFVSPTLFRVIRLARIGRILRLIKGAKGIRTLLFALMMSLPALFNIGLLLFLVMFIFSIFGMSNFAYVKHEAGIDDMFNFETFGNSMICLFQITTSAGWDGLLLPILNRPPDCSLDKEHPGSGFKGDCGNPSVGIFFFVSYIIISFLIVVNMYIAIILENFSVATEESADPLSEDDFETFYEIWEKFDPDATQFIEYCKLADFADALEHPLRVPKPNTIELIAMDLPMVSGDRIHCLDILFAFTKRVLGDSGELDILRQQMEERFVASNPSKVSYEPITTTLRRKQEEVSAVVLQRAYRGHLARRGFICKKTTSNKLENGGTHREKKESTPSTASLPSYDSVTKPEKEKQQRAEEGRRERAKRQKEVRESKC
Series [5] deals with T3, Sodium channel protein type 8 subunit alpha. In words: Binding affinity to human recombinant Nav1.6 C-terminal domain expressed in Escherichia coli BL21 assessed as dissociation rate constant by SPR analysis. Particulars: filed as modulator. In short, it runs like this:
as §1
Target sequence in this assay (Q9UQD0 whole entry, looked up, the tested form may be a part): as the sequence (Q9UQD0 whole entry, the tested form may be a part) above

Series [6] addresses T4, Fibroblast growth factor 14/SCN8A (Homo sapiens) (UniProt Q9UQD0+Q92915). In words: Modulation of human recombinant FGF14-Nav1.6 C-terminal domain expressed in Escherichia coli BL21 (DE3) protein-protein interaction assessed as association rate constant by SPR analysis (reference value: 2.18X10^4 +/- 1.6X10^2 /M/s). As to conditions: filed as modulator. In short, it runs like this: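 FGF14 at 15.6–1500 nM, premixed with 10 μM compound or DMSO, flowed over CM5-bound Nav1.6 C-terminal tail (934 RU). Final 2.1% DMSO, 25 °C, 50 μL/min, 120 s association and 150 s dissociation. Blank-subtracted sensorgrams fitted to a Langmuir 1:1 model.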

Series [7] concerns the target T3, Sodium channel protein type 8 subunit alpha. Nature of the series: Modulation of recombinant human Nav1.6 C-terminal tail (1763 to 1976 residues) expressed in HEK293 cells assessed as change in time constant of fast inactivation at 10 uM incubated for 30 mins by whole cell patch clamp electrophysiology assay (reference value: 1.22 +/- 0.07 ms). Particulars: filed as modulator. The format is cell-based. In short, it runs like this:
(§2)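 Stable HEK-Nav1.6 cells without FGF14, incubated at least 30 min in extracellular solution (mM: 140 NaCl, 3 KCl, 1 MgCl2, 1 CaCl2, 10 HEPES, 10 glucose, pH 7.3) with compound (10 or 30 μM) or 0.1% DMSO. Whole-cell recording with Cs-methanesulfonate/EGTA/NaCl/HEPES pipette solution, 70–80% compensation. Steps −100 to +60 mV; tau measured at −10 mV. Student's t-test.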
Target sequence in this assay (Q9UQD0 whole entry, looked up, the tested form may be a part): as the sequence (Q9UQD0 whole entry, the tested form may be a part) above

Series [8] has the same target. Nature of the series: Modulation of recombinant human Nav1.6 C-terminal tail (1763 to 1976 residues) expressed in HEK293 cells assessed as half activation voltage at 10 uM incubated for 30 mins by whole cell patch clamp electrophysiology assay (reference value: -25.4 +/- 1 mV). Format: cell-based. In short, it runs like this: as §2
Target sequence in this assay (Q9UQD0 whole entry, looked up, the tested form may be a part): as the sequence (Q9UQD0 whole entry, the tested form may be a part) above
For series [9] the target is unchanged. Nature of the series: Modulation of recombinant human Nav1.6 C-terminal tail (1763 to 1976 residues) expressed in HEK293 cells assessed as long-term inactivation at depolarization cycle 2 at 10 uM incubated for 30 mins by whole cell patch clamp electrophysiology assay (reference value: 0.84 +/- 0.03). The format is cell-based. As to conditions: filed as modulator.
Target sequence in this assay (Q9UQD0 whole entry, looked up, the tested form may be a part): as the sequence (Q9UQD0 whole entry, the tested form may be a part) above

The target is the same in series [10]. Nature of the series: Modulation of recombinant human Nav1.6 C-terminal tail (1763 to 1976 residues) expressed in HEK293 cells assessed as long-term inactivation at depolarization cycle 3 at 10 uM incubated for 30 mins by whole cell patch clamp electrophysiology assay (reference value: 0.76 +/- 0.05). Format: cell-based. Particulars: filed as modulator.
Target sequence in this assay (Q9UQD0 whole entry, looked up, the tested form may be a part): as the sequence (Q9UQD0 whole entry, the tested form may be a part) above
Series [11] deals with T4, Fibroblast growth factor 14/SCN8A (Homo sapiens). In words: Modulation of recombinant human Nav1.6 C-terminal tail (1763 to 1976 residues)-FGF14 (64 to 252 residues) protein-protein interaction expressed in HEK293 cells assessed as change in time constant of inactivation at 10 uM incubated for 30 mins by cell patch clamp electrophysiology assay (reference value: 1.58 +/- 0.18 ms). The format is cell-based. Particulars: filed as modulator. In short, it runs like this: (§3)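 HEK-Nav1.6 cells transiently transfected with FGF14 using Lipofectamine 2000, then exposed at least 30 min to 10 μM compound or 0.1% DMSO in the pH 7.3 HEPES extracellular solution. Whole-cell patch clamp with Cs-methanesulfonate internal solution, 70–80% capacitance and series-resistance compensation. Test steps from −100 to +60 mV. Student's t-test used.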

Series [12] shares this target. In words: Modulation of recombinant human Nav1.6 C-terminal tail (1763 to 1976 residues)-FGF14 (64 to 252 residues) protein-protein interaction expressed in HEK293 cells assessed as steady state half inactivation voltage at 10 uM incubated for 30 mins by whole cell patch clamp electrophysiology assay (reference value: -55.1 +/- 2 mV). The format is cell-based. In short, it runs like this:
as §3

Series [13] has as its target T3, Sodium channel protein type 8 subunit alpha. In words: Modulation of recombinant human Nav1.6 C-terminal tail (1763 to 1976 residues) expressed in HEK293 cells assessed as steady state half inactivation voltage at 10 uM incubated for 30 mins by whole cell patch clamp electrophysiology assay (reference value: -62 +/- 1.3 mV). The format is cell-based. In outline: as §2
Target sequence in this assay (Q9UQD0 whole entry, looked up, the tested form may be a part): as the sequence (Q9UQD0 whole entry, the tested form may be a part) above

For series [14], the system named is HEK293. In words: Cytotoxicity against HEK293 cells assessed as reduction in cell viability measured after 18 hrs by celltiter-blue assay. As to conditions: human, hek293, 18 h.

Residues, ends and D or L forms follow the SMILES beside them. *: point of attachment. Adamantane1carbonyl = O=C(C12CC3CC(CC(C3)C1)C2)*; OtBu = CC(C)(C)O*

T4 sequence (Q9UQD0 whole entry, looked up, one chain of several, the tested form may be a part): as the sequence (Q9UQD0 whole entry, the tested form may be a part) above

Regarding `COC(=O)[C@@H](NC(=O)[C@H](CCC(=O)OC(C)(C)C)NC(=O)[C@H](CC(C)C)NC(=O)[C@@H]1CCCN1C(=O)C12CC3CC(CC(C3)C1)C2)C(C)C` (Adamantane1carbonyl-PLE(OtBu)V-OMe), the Efficacy with HEK293 [1] came out at 96.1%. Besides, the ΔTm in [2] was -2.27 °C. For the same molecule, the Kd in series [3] was 4.05 µM; in series [4], 16.4 µM. For the same molecule, the K was 3.57 10^-3/s in series [5], 5.88 10^6/M/s in series [6], 1.45 ms in series [7] and 1 ms in series [11]. Also, the Activity in series [8] is -16.9 mV; in series [9], 0.87; in series [10] it was 0.76; in series [12] it was -65.6 mV; in series [13], -55.2 mV; in the series with HEK293 [14], “Non-Toxic”.
